Measured values as given in ChEMBL document CHEMBL4130549, “Synthesis and bioactivities study of new antibacterial peptide mimics: The dialkyl cationic amphiphiles” (Eur J Med Chem, 2018).
Active and inactive are the calls of the source. The rule behind the calls is not given here.

Assays:
Klebsiella pneumoniae [1] = assay: Antibacterial activity against carbapenemase-producing Klebsiella pneumoniae isolate K10 after 16 to 20 hrs by broth microdilution method; assay type: functional
Procedure, shortened: (§1)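 Broth microdilution per CLSI in cation-adjusted Mueller-Hinton broth; 4-6 h cultures (~10⁸ CFU/mL) diluted to ~10⁶ CFU/mL and mixed 1:1 with twofold dilutions of water-dissolved compound (256 to 0.5 µg/mL). Incubated 16-20 h at 37 °C; MIC read visually. Each concentration run in duplicate, whole experiment repeated at least twice. MRSA, KPC and NDM-1 strains were clinical isolates.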

Klebsiella pneumoniae [2] = assay: Antibacterial activity against carbapenemase-producing Klebsiella pneumoniae isolate K7 after 16 to 20 hrs by broth microdilution method; assay type: functional; procedure, shortened: as §1
Salmonella enterica = assay: Antibacterial activity against Salmonella enterica after 16 to 20 hrs by broth microdilution method; assay type: functional; procedure, shortened: as §1
Staphylococcus aureus [3] = assay: Antibacterial activity against methicillin-resistant Staphylococcus aureus isolate M4 after 16 to 20 hrs by broth microdilution method; assay type: functional
Procedure, shortened: (§2)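 CLSI broth microdilution in cation-adjusted Mueller-Hinton broth. A 4-6 h culture was diluted to about 10⁶ CFU/mL and mixed 1:1 with twofold compound dilutions (256–0.5 µg/mL before mixing) prepared from aqueous stocks. Plates were incubated at 37 °C for 16-20 h. Each concentration was tested in duplicate, and the experiment was repeated at least twice.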

Staphylococcus aureus [4] = assay: Bactericidal activity against Staphylococcus aureus after 20 to 24 hrs using compounds preincubated with 50% plasma for 3 to 6 hrs by broth microdilution method
Staphylococcus aureus [5] = assay: Antibacterial activity against Staphylococcus aureus ATCC 29213 after 16 to 20 hrs by broth microdilution method; assay type: functional; procedure, shortened: as §2
Escherichia coli [6] = assay: Induction of inner membrane permeabilization in Escherichia coli ATCC 25922 at 20 ug/ml measured every 2 mins for 12 mins by propidium iodide staining based fluorescence assay; assay type: functional, organism-based
Procedure, shortened: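 Mid-log cells (~10^8 CFU/mL) pre-incubated with propidium iodide (10 µM, 50 µL), 30 min for S. aureus and 40 min for E. coli. Fluorescence (ex 535/em 617 nm) read for 8 min, then compound added to 20 µg/mL final and monitored every 2 min for 12 min. Water-treated control.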

Staphylococcus aureus [7] = assay: Bactericidal activity against methicillin-resistant Staphylococcus aureus after 20 to 24 hrs in presence of 50% serum by broth microdilution method; assay type: functional, organism-based
Procedure, shortened: (§3)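 MRSA at 10⁵ CFU/mL in 50% Mueller-Hinton broth plus 50% sheep serum, plasma or defibrinated whole blood. Serum and plasma were separated by centrifugation at 3,500 rpm for 10 min. Aqueous compound dilutions (512–4 µg/mL before mixing) were combined 1:3 with the suspension and incubated 20-24 h at 37 °C. Wells were plated on Mueller-Hinton agar for a further 20-24 h; MBC was taken as no colonies.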

Staphylococcus aureus [8] = assay: Antibacterial activity against methicillin-resistant Staphylococcus aureus after 16 to 20 hrs by broth microdilution method; assay type: functional; procedure, shortened: as §2
Escherichia coli [9] = assay: Induction of cytoplasmic membrane depolarization in Escherichia coli ATCC 25922 at 20 ug/ml measured every 2 mins for 12 mins by diSC35 staining based fluorescence assay; assay type: functional, organism-based
Procedure, shortened: (§4)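 Mid-log cells (4–6 h) pelleted, washed and resuspended (~10^8 CFU/mL) in PBS for S. aureus, or in 5 mM HEPES, 5 mM glucose and 100 mM KCl (1:1:1) for E. coli. Preloaded with diSC35 (10 µM, 50 µL), 30 min for S. aureus and 40 min plus EDTA (200 µM, 50 µL) for E. coli. Baseline read 8 min (ex 622/em 670 nm), then compound added to 20 µg/mL final and read every 2 min for 12 min. Water control.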

Klebsiella pneumoniae [10] = assay: Antibacterial activity against carbapenemase-producing Klebsiella pneumoniae isolate K8 after 16 to 20 hrs by broth microdilution method; assay type: functional; procedure, shortened: as §1
Enterococcus faecalis = assay: Antibacterial activity against Enterococcus faecalis after 16 to 20 hrs by broth microdilution method; assay type: functional; procedure, shortened: as §1
Klebsiella pneumoniae [11] = assay: Antibacterial activity against carbapenemase-producing Klebsiella pneumoniae isolate K4 after 16 to 20 hrs by broth microdilution method; assay type: functional; procedure, shortened: as §1
Enterobacteriaceae [12] = assay: Antibacterial activity against NDM-1-producing Enterobacteriaceae isolate N4 after 16 to 20 hrs by broth microdilution method; assay type: functional; procedure, shortened: as §1
Klebsiella pneumoniae [13] = assay: Antibacterial activity against carbapenemase-producing Klebsiella pneumoniae isolate K1 after 16 to 20 hrs by broth microdilution method; assay type: functional; procedure, shortened: as §1
Enterobacteriaceae [14] = assay: Antibacterial activity against NDM-1-producing Enterobacteriaceae isolate N8 after 16 to 20 hrs by broth microdilution method; assay type: functional; procedure, shortened: as §1
Staphylococcus aureus [15] = assay: Ratio of MBC for methicillin-resistant Staphylococcus aureus in presence of 50% blood to MBC for methicillin-resistant Staphylococcus aureus; assay type: functional; procedure, shortened: as §3
Enterobacteriaceae [16] = assay: Antibacterial activity against NDM-1-producing Enterobacteriaceae isolate N2 after 16 to 20 hrs by broth microdilution method; assay type: functional; procedure, shortened: as §1
Staphylococcus aureus [17] = assay: Antibacterial activity against methicillin-resistant Staphylococcus aureus isolate M1 after 16 to 20 hrs by broth microdilution method; assay type: functional; procedure, shortened: as §2
Enterobacteriaceae [18] = assay: Antibacterial activity against NDM-1-producing Enterobacteriaceae isolate N3 after 16 to 20 hrs by broth microdilution method; assay type: functional; procedure, shortened: as §1
Escherichia coli [19] = assay: Antibacterial activity against Escherichia coli ATCC 25922 after 16 to 20 hrs by broth microdilution method; assay type: functional; procedure, shortened: as §1
Staphylococcus aureus [20] = assay: Antibacterial activity against methicillin-resistant Staphylococcus aureus isolate M8 after 16 to 20 hrs by broth microdilution method; assay type: functional; procedure, shortened: as §2
Klebsiella pneumoniae [21] = assay: Antibacterial activity against carbapenemase-producing Klebsiella pneumoniae isolate K5 after 16 to 20 hrs by broth microdilution method; assay type: functional; procedure, shortened: as §1
Enterobacteriaceae [22] = assay: Antibacterial activity against NDM-1-producing Enterobacteriaceae isolate N9 after 16 to 20 hrs by broth microdilution method; assay type: functional; procedure, shortened: as §1
Klebsiella pneumoniae [23] = assay: Antibacterial activity against carbapenemase-producing Klebsiella pneumoniae isolate K6 after 16 to 20 hrs by broth microdilution method; assay type: functional; procedure, shortened: as §1
Staphylococcus aureus [24] = assay: Bactericidal activity against methicillin-resistant Staphylococcus aureus after 20 to 24 hrs in presence of 50% blood by broth microdilution method; assay type: functional, organism-based; procedure, shortened: as §3
Klebsiella pneumoniae [25] = assay: Antibacterial activity against carbapenemase-producing Klebsiella pneumoniae isolate K3 after 16 to 20 hrs by broth microdilution method; assay type: functional; procedure, shortened: as §1
[26] = Hemolytic activity in sheep RBC after 1 hr; assay type: ADME, cell-based, Ovis aries, Erythrocyte; conditions: sheep red blood cells (erythrocytes)
Procedure, shortened: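 Sheep RBCs suspended at 5% in PBS; 150 µL added to 50 µL compound dilutions (5120 to 10 µg/mL series). Incubated 1 h at 37 °C, then centrifuged; supernatant absorbance read at 540 nm. Lysis (%) = (A−A0)/(Atotal−A0)×100, with untreated 5% RBC as A0 and 0.1% Triton X-100 as total.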

Staphylococcus aureus [27] = assay: Antibacterial activity against methicillin-resistant Staphylococcus aureus isolate M7 after 16 to 20 hrs by broth microdilution method; assay type: functional; procedure, shortened: as §2
Staphylococcus aureus [28] = assay: Bactericidal activity against methicillin-resistant Staphylococcus aureus after 20 to 24 hrs by broth microdilution method; assay type: functional
Procedure, shortened: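 For MBC, 20 µL from wells of the broth microdilution MIC plate showing little or no turbidity was plated on agar and incubated 20-24 h at 37 °C. MBC was the lowest concentration giving no colonies.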

Staphylococcus aureus [29] = assay: Induction of cytoplasmic membrane depolarization in Staphylococcus aureus ATCC 29213 at 20 ug/ml measured every 2 mins for 12 mins by diSC35 staining based fluorescence assay; assay type: functional, organism-based; procedure, shortened: as §4
Staphylococcus aureus [30] = assay: Antibacterial activity against methicillin-resistant Staphylococcus aureus isolate M6 after 16 to 20 hrs by broth microdilution method; assay type: functional; procedure, shortened: as §2

CCCCCCCCCCN(CCCCCCCCCC)C(=O)[C@@H](N)CCCN=C(N)N.Cl.Cl.Cl
MIC (Klebsiella pneumoniae [1]): 4 µg/mL
MIC (Klebsiella pneumoniae [2]): 4 µg/mL
MIC (Salmonella enterica): 4 µg/mL
MIC (Staphylococcus aureus [3]): 2 µg/mL
MBC (Staphylococcus aureus [4]): 16 µg/mL
MIC (Staphylococcus aureus [5]): 2 µg/mL
Activity (Escherichia coli [6]): Active
Activity (Staphylococcus aureus [7]): Active
MIC (Staphylococcus aureus [8]): 2 µg/mL
Activity (Escherichia coli [9]): Active
MIC (Klebsiella pneumoniae [10]): 4 µg/mL
MIC (Enterococcus faecalis): 2 µg/mL
MIC (Klebsiella pneumoniae [11]): 4 µg/mL
MIC (Enterobacteriaceae [12]): 4 µg/mL
MIC (Klebsiella pneumoniae [13]): 4 µg/mL
MIC (Enterobacteriaceae [14]): 4 µg/mL
Ratio (Staphylococcus aureus [15]): 8 - 16
MIC (Enterobacteriaceae [16]): 4 µg/mL
MIC (Staphylococcus aureus [17]): 2 µg/mL
MIC (Enterobacteriaceae [18]): 4 µg/mL
MIC (Escherichia coli [19]): 8 µg/mL
MIC (Staphylococcus aureus [20]): 2 µg/mL
MIC (Klebsiella pneumoniae [21]): 4 µg/mL
MIC (Enterobacteriaceae [22]): 8 µg/mL
MIC (Klebsiella pneumoniae [23]): 4 µg/mL
Activity (Staphylococcus aureus [24]): inactive
MIC (Klebsiella pneumoniae [25]): 4 µg/mL
HC50 at 1 h [26]: 87 µg/mL
MIC (Staphylococcus aureus [27]): 2 µg/mL
MBC (Staphylococcus aureus [28]): 4 to 8 µg/mL
Activity (Staphylococcus aureus [29]): Active
MIC (Staphylococcus aureus [30]): 2 µg/mL

CCCCCCCCN(CCCCCCCC)C(=O)[C@@H](N)CCCN=C(N)N.Cl.Cl.Cl
MIC (Klebsiella pneumoniae [1]): 4 µg/mL
MIC (Klebsiella pneumoniae [2]): 8 µg/mL
MIC (Salmonella enterica): 8 µg/mL
MIC (Staphylococcus aureus [3]): 1 µg/mL
MBC (Staphylococcus aureus [4]): 16 µg/mL
MIC (Staphylococcus aureus [5]): 1 µg/mL
Activity (Escherichia coli [6]): Active
Activity (Staphylococcus aureus [7]): Active
MIC (Staphylococcus aureus [8]): 0.5 µg/mL
Activity (Escherichia coli [9]): Active
MIC (Klebsiella pneumoniae [10]): 4 µg/mL
MIC (Enterococcus faecalis): 2 µg/mL
MIC (Klebsiella pneumoniae [11]): 4 µg/mL
MIC (Enterobacteriaceae [12]): 8 µg/mL
MIC (Klebsiella pneumoniae [13]): 8 µg/mL
MIC (Enterobacteriaceae [14]): 4 µg/mL
Ratio (Staphylococcus aureus [15]): 8 - 16
MIC (Enterobacteriaceae [16]): 8 µg/mL
MIC (Staphylococcus aureus [17]): 1 µg/mL
MIC (Enterobacteriaceae [18]): 8 µg/mL
MIC (Escherichia coli [19]): 2 µg/mL
MIC (Staphylococcus aureus [20]): 1 µg/mL
MIC (Klebsiella pneumoniae [21]): 8 µg/mL
MIC (Enterobacteriaceae [22]): 8 µg/mL
MIC (Klebsiella pneumoniae [23]): 8 µg/mL
Activity (Staphylococcus aureus [24]): inactive
MIC (Klebsiella pneumoniae [25]): 4 µg/mL
HC50 at 1 h [26]: 124 µg/mL
MIC (Staphylococcus aureus [27]): 0.5 µg/mL
MBC (Staphylococcus aureus [28]): 4 to 8 µg/mL
Activity (Staphylococcus aureus [29]): Active
MIC (Staphylococcus aureus [30]): 0.5 µg/mL
